# Measured values from different studies.
# Compare with care: the assays were run in different laboratories.
# Target: Bone morphogenetic protein receptor type-1B (BMPR1B, Homo sapiens, UniProt O00238)
SMILES,effect on,method,tested at,remaining binding
O=C(NCCCN1CCOCC1)c1ccc(Nc2nccc(-c3cc4ccccc4s3)n2)cc1,binding,competition with immobilised ligand,1 µM,34%
CCOC(=O)c1cc2cc(-c3cc(C(=O)NCc4ccc(C(=O)O)cc4)nn3C)ccc2[nH]1,cell-free assay,competition with immobilised ligand,0.1 µM,96%
N[C@H]1CCN(c2nccc(-c3cnn4ncccc34)n2)C1,binding,,1 µM,100%
CN([C@@H]1CCc2c(CC(=O)O)c3cc(S(C)(=O)=O)ccc3n2C1)S(=O)(=O)c1ccc(F)cc1,cell-free assay,competition with immobilised ligand,1 µM,100%
C=CC(=O)N1CCC(C(=O)NCC(=O)N2CCN(c3nc(-c4cnc(N)nc4C(F)F)nc(N4CCOCC4)n3)CC2)CC1,binding,competition with immobilised ligand,1 µM,64%
C[C@@H](c1ccc(-n2cnc3c(N)ncnc32)cc1)N1CCc2nn(C)c(Cc3ccccc3)c2C1=O,binding,competition with immobilised ligand,0.1 µM,84%
COc1ncc2cc3ccccc3nc2c1C#N,cell-free assay,competition with immobilised ligand,5 µM,89%
CNC(=O)[C@@H]1CC[C@@H](n2c(-c3ccc4cnccc4c3)nc3ccc(C(=O)NCc4cccc(C(N)=O)c4)cc32)C1,binding,competition with immobilised ligand,1 µM,80%
C[C@@H]1CN(c2cc(-c3nn(C)c4ccc(OC5(C)CC5)cc34)ncn2)C[C@H](C)O1,cell-free assay,competition with immobilised ligand,1 µM,77%
O=C(c1ccc(Nc2nccc(-c3cc4ccccc4s3)n2)cc1)N1CCC(N2CCCC2)CC1,binding,competition with immobilised ligand,1 µM,41%
CN(C)c1ncc(F)c(-c2cnn3ncccc23)n1,binding,,1 µM,64%
Cc1cnc(Nc2ccc(C(=O)N3CCC(N4CCCC4)CC3)cc2)nc1-c1cc2ccccc2s1,binding,competition with immobilised ligand,1 µM,26%
CN(C)c1nccc(-c2cnn3ncccc23)n1,binding,,1 µM,76%
COCCOc1nc(-c2ccc(Cl)nc2)nc2c1CN(C(=O)c1ncn3ccccc13)CC2,cell-free assay,competition with immobilised ligand,0.1 µM,100%
O=C(Nc1c[nH]nc1C(=O)NC1CCNCC1)c1cc(F)cc(F)c1,binding,competition with immobilised ligand,1 µM,84%
COc1cnc(Nc2cccc(S(N)(=O)=O)c2)nc1N1CCN(c2ccccc2)C(=O)C1,binding,competition with immobilised ligand,1 µM,100%
CC1CCCN1c1nccc(-c2cnn3ncccc23)n1 (stereo not shown),binding,,1 µM,84%
CNC(=O)Nc1ccc2c(c1)[C@@]1(CC2)OC(=O)N(CC(=O)N(Cc2ccc(F)cc2)[C@@H](C)C(F)(F)F)C1=O,cell-free assay,competition with immobilised ligand,1 µM,100%
F[C@@H]1CCN(c2nccc(-c3cnn4ncccc34)n2)C1,binding,,1 µM,72%
Nc1ncc2c(n1)-c1c([nH]c3ccc(C#CC4CC4)cc13)CCCC2,binding,competition with immobilised ligand,1 µM,96%
CCCCN(CCCC)C(=O)CN1C[C@H](c2cc(OC)c3c(c2)OCO3)[C@@H](C(=O)O)[C@@H]1CC(C)(C)CCC,cell-free assay,competition with immobilised ligand,1 µM,59%
CN(c1nccc(-c2cnn3ncccc23)n1)C1CC1,binding,,1 µM,76%
